In the library only some 5.4% were active in any assay of this set; here they are far more common.
Ecoli tolC: blocks growth of E. coli BW25113 tolC mutant. OD615. growth inhibition, % at 10 µM (by protocol). hit rate 2.2% among 65,000. AID 573;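 active = growth inhibition at or above a cutoff equal to the mean over every tested compound plus 3 SD, cut at about 60% in these data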;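 also: growth measured after 20 h incubation at 37 °C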
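Test system: E. coli BW25113 ΔtolC::kan bacteria; incubation: 37 °C, 20 h exposure; medium: LB broth supplemented with 50 µg/mL kanamycin; read-out basis: percent growth inhibition; signal: A615 absorbance measurement; compound: 10 µM final, single dose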
PostGolgi yeast: growth inhibition of a yeast mutant, post-Golgi transport screen. hit rate 0.9% among 98,000. post-Golgi transport phenotypic cell assay. AID 739. inhibition, % at 10 µM;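 also: yeast cells grown in 1536-well plates; yeast grown about 18 h at 30C before absorbance read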
E coli WT exp: growth inhibitors of E. coli BW25113 wild type; OD600 absorbance; growth inhibition, % at 100 µM; hit rate 0.15% among 98,000; AID 710;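 active = growth inhibition above about 50% at one test dose, limit read from the data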;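 also: growth measured after 20 h incubation at 37 °C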
PLAP act: activates human placental alkaline phosphatase; activation fold at 20 µM; P05187; purified PLAP enzyme, luminescent substrate read-out; hits give high values; hit rate 1.2% among 96,000; in the data active = activation fold above about 2
Target sequence (P05187 whole entry, looked up): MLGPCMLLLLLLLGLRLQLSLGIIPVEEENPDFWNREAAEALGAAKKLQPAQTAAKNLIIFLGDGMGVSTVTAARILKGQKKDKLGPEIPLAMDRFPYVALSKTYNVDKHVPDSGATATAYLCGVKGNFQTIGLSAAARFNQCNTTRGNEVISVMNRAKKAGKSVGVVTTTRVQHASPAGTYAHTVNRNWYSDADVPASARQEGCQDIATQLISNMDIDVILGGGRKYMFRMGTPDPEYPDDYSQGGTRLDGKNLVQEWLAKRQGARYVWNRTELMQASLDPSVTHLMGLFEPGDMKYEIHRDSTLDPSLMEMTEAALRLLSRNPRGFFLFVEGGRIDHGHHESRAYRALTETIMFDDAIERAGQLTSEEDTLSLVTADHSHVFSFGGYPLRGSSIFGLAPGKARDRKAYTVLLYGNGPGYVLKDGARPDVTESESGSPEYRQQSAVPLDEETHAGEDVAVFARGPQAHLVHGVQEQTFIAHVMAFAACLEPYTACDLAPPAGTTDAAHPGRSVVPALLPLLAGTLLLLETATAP
HePTP inhibitor: blocks human HePTP tyrosine phosphatase | recombinant HePTP phosphatase activity, OD absorbance | inhibition, % at 20 µM | hit rate 0.64% among 110,000; in the data active = inhibition above about 50%;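 also: plate controls were vehicle for no effect and reference inhibitor for full effect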
PostGolgi ctrl: yeast control strain growth, post-Golgi counter-screen; efflux-deficient yeast background strain, growth absorbance A615, 16 h; hit rate 5% among 98,000; inhibition, % at 10 µM; AID 738
Active calls of the source: *; . = no result given. Rule as the data show it, unless noted: active = inhibition above about 30%; inactive = the rest.

SMILES	Ecoli tolC	PostGolgi yeast	E coli WT exp	PLAP act	HePTP inhibitor	PostGolgi ctrl
Cn1c(O)c(C=NC2CC3CCC2(C)C3(C)C)c(=O)[nH]c1=O (stereo not drawn)	2	-4	5	1.1	5	1
O=C1CN=C(c2ccccc2)c2ccccc2N1Cc1ccc(C(F)(F)F)cc1	.	3	2	1.1	.	42*
CCC(=NCC1CCCO1)c1c(O)[nH]c(=O)[nH]c1=O (stereo not drawn)	-4	10	-2	1	0	12
Cc1ccc(O)c(CN2CCN(c3ccccc3)CC2)c1	22	3	6	1	13	2
CN(C)C1(c2nnnn2-c2ccc(Cl)cc2)CCCCC1	9	-10	-12	1	3	11
CCN1CCN(c2ncnc3ccc(Br)cc23)CC1	-8	-4	9	1.6	3	32*
CCOc1ccc(-n2c(O)c(C=NCCN(CC)CC)c(=O)[nH]c2=O)cc1	-14	-1	0	1	-7	36*
CN1CCN(c2ccc(NC(=O)C(C)(C)C)cc2)CC1	-14	0	0	0.9	3	18
CCCCn1c(N)c(C(=O)NCCN2CCOCC2)c2nc3ccccc3nc21	12	2	10	2.3*	0	8
CCN(CC)CCCN=Cc1c(O)n(CCc2ccc(F)cc2)c(=O)[nH]c1=O	-15	6	4	1.2	-9	6
O=[N+]([O-])c1ccc(CNCCc2ccc(F)cc2)cc1	.	.	.	.	-4	.
Cc1ccnc(-n2c(C)nc3ccccc3c2=O)c1	5	2	-21	.	13	5
Fc1ccccc1N1CCN(Cc2ccc3c(c2)OCO3)CC1	8	-1	16	0.8	6	-7
Cc1cccc(-n2c(/C=C/c3ccc(O)cc3)nc3ccccc3c2=O)c1	.	.	.	.	10	.
Cc1ccc2c(c1)CC1(CN2C)C(=O)NC(=O)N(CCc2ccccc2)C1=O (stereo not drawn)	.	9	-3	1.6	.	37*
COc1ccc(CCNC(=O)c2c(N)n(CCN3CCOCC3)c3nc4ccccc4nc23)cc1	50	-3	-9	1.6	-9	35*
CCCCn1c(O)c(C=NCCCN(CC)CC)c(=O)[nH]c1=O	-24	5	0	0.9	0	46*
Nc1c(C(=O)NCCc2ccccc2)c2nc3ccccc3nc2n1CCN1CCOCC1	90*	50*	-23	1.7	5	40*
Cc1ccc(CN2C(=O)NC(=O)C3(Cc4c(nc5ccccn5c4=O)N4CCCCCC43)C2=O)cc1 (stereo not drawn)	74*	-1	-8	1.3	7	13
O=C1NC(=S)NC(=O)C1=Cc1ccc(-c2ccc(S(=O)(=O)Nc3nccs3)cc2)o1	.	.	.	.	100*	.
CCN(CC)CCNCC(=O)Nc1ccc(Cl)cc1C(=O)c1ccccc1	.	-2	-2	2.6*	.	6
Cc1ccc2c(c1)CC1(CN2C)C(=O)NC(=O)N(c2ccccc2C)C1=O (stereo not drawn)	-19	-4	2	1.2	7	3
Cc1cccc(C(=O)Nc2ccc(Cl)cc2C(=O)c2ccccc2)c1	.	8	-1	1.3	6	13
CCC(=O)c1cn(Cc2ccccc2C#N)c2ccccc12	17	7	2	0.8	1	31*
O=c1c2ccccc2nc(/C=C\c2ccc(O)cc2)n1-c1ccc(O)cc1	.	.	.	.	7	.
SMILES	Ecoli tolC	PostGolgi yeast	E coli WT exp	PLAP act	HePTP inhibitor	PostGolgi ctrl
CCOc1cc2[nH]c(=S)n(CCCC(=O)N3CCC4(CC3)OCCO4)c(=O)c2cc1OCC	10	6	4	1.8	8	39*
COC(=O)c1ccc(-c2ccc(C=C3C(=O)NC(=S)NC3=O)o2)cc1	.	.	.	.	-10	.
Cc1ccnc(-n2c(-c3ccccc3)nc3ccccc3c2=O)c1	.	0	-2	1	.	34*
N=C(N)c1c(O)n(C2CCCCC2)c(=O)n(C2CCCCC2)c1=O	99*	8	-4	1	-20	53*
Cc1ccc(NP(=O)(Oc2ccccc2F)Oc2ccccc2F)cc1	.	14	-9	0.6	.	36*
c1ccc(C2=NP(N3CCOCC3)(N3CCOCC3)=NC(N3CCOCC3)=N2)cc1	-1	-4	-1	1.3	-9	19
Cn1c(O)c(/C=C2/C=CC=N2)c(=O)n(-c2ccccc2)c1=S	.	.	.	.	101*	.
CCCC(C)C1(CC)C(=O)NC(=Nc2ccccc2OC)NC1=O (stereo not drawn)	-3	2	-1	0.9	6	5
CN(C)C1(c2nnnn2CCOC(=O)Nc2ccc(Cl)cc2)CCCCC1	100*	2	-5	0.9	-13	12
CC(C)Oc1cccc(NC(=O)c2cccn(Cc3ccc4c(c3)OC(F)(F)O4)c2=O)c1	.	0	-11	1.3	.	19
CCCCn1c(O)c(C=NC2CC3CCC2(C)C3(C)C)c(=O)[nH]c1=O (stereo not drawn)	31	5	-2	1	5	63*
Cn1c(=O)cc(OCCCC(=O)N2CCC3(CC2)OCCO3)c2ccccc21	.	6	7	1.2	.	1
Fc1ccc(CCNCc2ccc(Cl)c(Cl)c2)cc1	.	-12	67*	0.9	.	6
CC(=O)C1=C(C)OC(N)=C(C(=O)OC(C)C)C12C(=O)Nc1ccccc12 (stereo not drawn)	-9	15	9	1.1	-1	0
O=C(CN1C(=O)CN=C(c2ccccc2Cl)c2cc(Cl)ccc21)NCc1ccco1	2	3	-4	1	6	31*
CN1C(=O)CN=C(c2ccc(Cl)cc2)c2cc(Cl)ccc21	4	.	.	.	2	.
CC(C(N)=O)N1CC(c2ccc(Cl)cc2)CC1=O (stereo not drawn)	-17	5	0	0.9	-7	8
Cn1cccc1/C=C1/C(=O)NC(=S)N(c2ccc(Cl)cc2)C1=O	.	.	.	.	100*	.
O=C(Nc1cccc(C(F)(F)F)c1)c1cccn(Cc2ccc3c(c2)OC(F)(F)O3)c1=O	.	8	-19	1.3	.	32*
Cc1cccc(C)c1NC(=O)c1cccn(Cc2ccc3c(c2)OC(F)(F)O3)c1=O	.	-11	-5	1.5	.	75*

Compound activity (PubChem BioAssay)
